Only some compounds are listed: those with a hit (about 0.81% of all), similar ones and a draw of the others.
Calpain2 inh = calpain II (pig) inhibition | purified calpain II, fluorogenic peptide substrate, 30 min | inhibition, % at 16 µM | 220,000 tested, 0.37% active;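 active means inhibition above about 50%, limit read from the data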
Rad51 HR inh = blocks human Rad51 in homologous recombination. AID 1385. hRad51 DNA strand exchange, fluorescence dequenching. Q06609. inhibition, % at 10 µM. 200,000 tested, 0.085% active;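 active means inhibition above 40% at the single screening dose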;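 further: 0% = DMSO control wells and 100% = blanks with heterologous ssDNA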
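Test system – preformed human Rad51 ssDNA filaments · Reagent – Donor/quencher-labelled 47-bp dsDNA substrate · Incubation – 37 °C 15-min filament assembly, 30-min compound preincubation, 15-min exchange · Signal – FRET fluorescence dequenching, excitation 485 nm, emission 520 nm · Read-out – percent inhibition from fluorescence, normalised to plate control and blank means · Benchmarks – plate control and blank wells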
Redox H2O2 prof = compounds producing H2O2 with reducing agent – biochemical, NIH compound library profiling, artefact control for MLSCN library redox annotation, primary screen; DTT-dependent redox cycling H2O2, phenol red/HRP absorbance; 100% = 100 µM peroxide control, 0% = buffer; activation, % at 10 µM; 200,000 tested, 0.03% active; AID 878;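 active means activation of at least 50% relative to the plate's high and low controls in the primary single-dose screen; inactive means activation below 50%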;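 further: compound incubated with DTT at 0.8 mM final as the reducing agent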
PKD1 kinase inh = PKD1 (human) kinase inhibition; Q15139; inhibition, % (no concentration beside the values); 200,000 tested, 0.056% active; PKD1 kinase fluorescence polarization assay; in the data active means inhibition above about 50%
Efa HMGR inh = E. faecalis class II HMG-CoA reductase inhibition. purified E. faecalis HMGR, NADPH absorbance 340 nm kinetic. inhibition, % at 10 µM. 190,000 tested, 0.41% active;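 active means inhibition above a set limit, the median over all tested compounds plus 3 SD, cut at about 9.5% in these data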;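 further: enzyme runs in reverse so mevalonate oxidation gives rising NADPH absorbance; 0% = complete reaction with DMSO and 100% = background rate lacking mevalonate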
Pf gamet viab = kills late stage P. falciparum gametocytes; P. falciparum stage V gametocytes, ATP luminescence, 24 h; inhibition, % at 10.9 µM; 150,000 tested, 0.065% active;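 active means inhibition above the mean plus 3 SD of compounds within the control limits, set per campaign, cut at about 38% in these data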;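 further: 0% = DMSO wells and 100% = medium only without gametocytes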
* marks the source's active call; other numbers are inactive results; i = inactive; nt = not tested or not shown.

SMILES	Calpain2 inh	Rad51 HR inh	Redox H2O2 prof	PKD1 kinase inh	Efa HMGR inh	Pf gamet viab
CC(=O)NCCNc1ccc([N+](=O)[O-])cn1	17	8	nt	-9	0	-10
COc1ccccc1NC(=O)Cn1cnc2c(cnn2-c2ccccc2)c1=O	5	2	-1	-2	12*	nt
Cc1cc(-c2ccccc2)nc(Oc2ccc(C(C)(C)C)cc2)c1S(C)(=O)=O	48	1	3	-11	-6	-1
O=S(=O)(Cc1ccccc1)NCC1CCCN(Cc2ccc(F)c(F)c2)C1 (stereo unspecified)	65*	-5	0	-6	-6	12
COC(=O)C1(C)Cc2cc(OC(C)=O)c(OC(C)=O)cc2N1 (stereo unspecified)	-60	12	nt	nt	nt	nt
CCOc1cc(C2C3=C(CCCC3=O)Nc3ccc4ncccc4c32)ccc1O (stereo unspecified)	-23	24	-1	-5	12*	-9
COC(=O)CCC(=O)OC1(C)C(=O)C2=CN(C3CC3)C(c3ccc(OC)cc3)=CC2=C(Br)C1=O (stereo unspecified)	nt	52*	nt	nt	nt	-9
O=C(Nc1nc(COc2ccccc2)cs1)C12CC3CC(CC(C3)C1)C2	58*	-2	0	-1	0	12
COc1ccc(N2C(=O)CC(N3CCN(c4ccc(Cl)cc4)CC3)C2=O)cc1 (stereo unspecified)	nt	nt	nt	nt	nt	-22
O=C(CNC(=O)c1ccccc1F)OC(C(=O)Nc1cc(C(F)(F)F)ccc1Cl)c1ccccc1 (stereo unspecified)	61*	0	0	5	-3	-2
COc1ccc(NS(=O)(=O)c2ccc(NC(=O)C(CCSC)NC(N)=O)cc2)cc1 (stereo unspecified)	-64	42*	nt	nt	nt	15
CC(=O)Nc1ccc(NC(=O)c2ccc(Cl)nc2)cc1	-11	42*	nt	nt	nt	0
O=C(Nc1ccc(F)cc1)C(=O)c1c(O)[nH]c2ccc([N+](=O)[O-])cc12	57*	18	nt	nt	nt	nt
CC(=O)CC1=NC(C)(C)Cc2ccccc21	-5	6	0	0	12*	-3
O=C(NCCCN1CCCC1=O)c1nnc(Cc2c(F)cccc2Cl)o1	-41	3	1	-10	-1	8
O=C(NCCc1ccccc1)c1n[nH]c2ccccc12	-26	nt	0	4	2	nt
COc1ccccc1-c1nnc(SCC(=O)Nc2c(Cl)cccc2Cl)o1	-4	-7	-1	-7	-3	-27
COCCOC(=O)c1c(NC(=O)CN2CCOCC2)sc(C(N)=O)c1C	-8	-5	0	24	17*	-42
Cc1nc2scc(-c3cccs3)c2c(=O)n1CC(=O)O	-5	115*	0	-6	-2	3
O=C(Nc1ccc2c(c1)OCO2)O[C@@H]1C[C@H]2CCC(=O)N3CC[C@@H](C1)[C@@H]23	nt	nt	nt	nt	nt	-16
O=C1C=C(Nc2ccccc2)C(=O)c2ccccc21	57*	-18	0	-1	-2	nt
N/C(=N\NC(=O)c1cccs1)c1cc2cc(Cl)ccc2oc1=O	-9	16	nt	nt	nt	10
CC(C)n1c(=S)[nH]c2scc(-c3cccs3)c2c1=O	59*	4	nt	nt	nt	3
O=C(/C=C/c1ccc(Cl)c([N+](=O)[O-])c1)Nc1ccc(N2CCCC2)cc1	-66	55*	0	-8	-4	-16
CC(C)Cn1c(N)c(C(=O)COC(=O)c2cccc(Cl)c2)c(=O)n(C)c1=O	77*	6	0	2	-2	8
SMILES	Calpain2 inh	Rad51 HR inh	Redox H2O2 prof	PKD1 kinase inh	Efa HMGR inh	Pf gamet viab
Cc1cccc(NC(=O)c2nc[nH]c2C(=O)N[C@@H](Cc2ccccc2)C(=O)OCc2ccccc2)c1	0	7	nt	nt	nt	nt
COC1(OC)N=C(N)C2(C#N)C(c3ccc(C)cc3)C12C#N (stereo unspecified)	-53	-5	-2	3	3	nt
CC(C)CC(c1nnnn1C1CCCCC1)N1CCN(c2ncccn2)CC1 (stereo unspecified)	25	2	1	-2	-5	nt
CN(C)c1ccc(N=C/C=C2/N(C)c3ccccc3C2(C)C)cc1	32	-20	-1	-13	1	-23
CC1CCN(S(=O)(=O)c2cccc(C(=O)NNC(=O)c3ccco3)c2)CC1	-8	-9	nt	nt	nt	2
CN(C)c1ccc(CNc2ccccn2)cc1	nt	nt	nt	nt	nt	5
CCS(=O)(=O)n1nc(-c2ccco2)nc1N	2	3	0	-6	10*	nt
CC1(C)CC(=O)C2=C(C1)OC(N)=C(C#N)C21CCN(Cc2ccccc2)CC1	-93	-43	-1	-2	-6	12
CCCCOc1ccc(C(=O)N2CCCCCC2)cc1	20	-4	1	2	-1	nt
Cc1cc2c3ccccc3ncn2n1	-15	15	nt	nt	nt	nt
O=C(c1ccc(Oc2ccccc2)cc1)c1nc2c(n1O)CCCC2	75*	-6	0	-5	-2	nt
Cn1c(NC(=O)/C=C\c2ccccc2)cc(=O)n(C)c1=O	64*	12	0	2	1	11
O=C(COc1ccccc1C(=O)N/N=C\c1ccc(O)c(O)c1)N/N=C/c1ccc(O)c(O)c1	-3	nt	-5	13	29*	nt
COc1ccc(-c2ccc(N)cn2)cn1	nt	nt	nt	nt	nt	1
CC(=O)CSc1nc2cc3c(cc2cc1C#N)OCCO3	-37	-59	0	-6	11*	8
O=C(NCC(=O)N(Cc1cccs1)C(C(=O)NC1CCCC1)c1ccncc1)c1ccco1 (stereo unspecified)	-63	-5	2	-7	33*	nt
COc1ccc(C2=CC(c3ccc(OC)c(OC)c3)NC(=S)N2)cc1 (stereo unspecified)	-10	-1	3	-7	0	nt
CCOc1cc(/C=C2\SC(=O)N=C2N)ccc1O	2	-19	0	12	-2	nt
CCOC(=O)c1sc(NC(=O)CSc2nccc(C)n2)nc1C	-7	5	0	-1	19*	-3
CC(C(=O)NCC1CCCCC1)N(C)CC(=O)Nc1ccc(N2CCOCC2)cc1 (stereo unspecified)	-36	-4	0	-6	-4	7
Cc1ccnc(Nc2nc3ccccc3o2)n1	133*	4	-1	4	-9	nt
CC1(C)CC(=O)C=C(NNC(=O)c2ccccc2O)C1	-2	96*	-4	-1	-3	nt
COC(=O)CSc1ncc(C#N)c(N)n1	-6	-4	-1	1	63*	8
Cc1cc(C)n2cc(CSc3ncn[nH]3)nc2n1	-359	10	0	1	5	nt
OCCCN=c1cc(-c2ccccc2)oc2ccc(Cl)cc12	2	-9	0	-3	-4	nt
Cc1cc(OCCOCCNCc2ccccc2)ccc1C(C)C	nt	nt	nt	nt	nt	18
CCc1ccc(C(=O)OCC(=O)c2c(N)n(CC(C)C)c(=O)n(C)c2=O)cc1	82*	17	0	-3	-2	4
